From PubChem BioAssay
Hits are enriched below; roughly 2% of the tested compounds scored in any of these assays.
TRPML3 ag = human TRPML3 channel agonists, primary screen, cell-based, HEK293 TRPML3-YFP, Fluo-8 calcium fluorescence, 3 µM | 220,000 compounds, 0.29% hits | activation, % at 3 µM | 100% = the carbachol control signal;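 active means activation above its plate's cutoff, the mean activation of the plate's test wells plus 3 SD, cut at about 12% in these data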
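Material: HEK293 cells stably carrying human TRPML3-YFP; compound dosing: single dose, 3 µM final nominal compound, 0.3% DMSO final; incubation: 1-h 37 °C dye load, 5-s basal, 120-s post-compound reads; technique: Fluo-8 intracellular calcium fluorescence, excitation 470-495 nm, emission 515-575 nm; read-out basis: percent activation from peak-to-basal fluorescence ratio, scaled between DMSO and carbachol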
CRFR2-BP ag = agonists of CRF-BP/CRF-R2 complex, primary screen, cell-based, HEK293, calcium dye fluorescence, uHTS; activation, % at 13.2 µM; 350,000 compounds, 0.46% hits; calcium dye fluorescence (FLIPR); percent of saturating CRF peptide response; CRF-binding protein / CRF receptor 2 complex (human);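 active means activation of at least 50%, plus an integration ratio under a set limit after plate pattern correction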
CRFBP-R2 block = antagonists of CRF-BP/CRF-R2 complex, primary screen, cell-based, HEK293, calcium dye fluorescence, uHTS; CRF-induced calcium fluorescence; inhibition, % at 11.8 µM; 350,000 compounds, 0.59% hits;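 active means inhibition of the ligand-induced calcium signal above about 50% at the single tested concentration, limit read from the data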
GPR7 antagonist = GPR7 receptor antagonists, primary screen, cell-based, fluorescence, single concentration | inhibition, % at 4.4 µM | GPR7-expressing cells, fluorescence antagonist assay | Neuropeptides B/W receptor type 1 (Homo sapiens), P48145 | 290,000 compounds, 1.1% hits; in the data active means inhibition above about 16%, passing the limit was not always enough;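 further: cells stimulated with the agonist NPW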
Target sequence (P48145 whole entry, looked up): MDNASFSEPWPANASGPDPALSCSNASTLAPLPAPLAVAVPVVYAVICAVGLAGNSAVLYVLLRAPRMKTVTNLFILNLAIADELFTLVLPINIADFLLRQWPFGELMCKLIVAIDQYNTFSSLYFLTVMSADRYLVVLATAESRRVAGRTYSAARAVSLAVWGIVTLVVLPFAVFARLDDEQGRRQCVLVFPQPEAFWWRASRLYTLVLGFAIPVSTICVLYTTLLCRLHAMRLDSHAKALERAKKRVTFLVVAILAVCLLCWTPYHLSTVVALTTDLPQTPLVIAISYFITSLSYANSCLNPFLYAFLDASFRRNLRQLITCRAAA
zfTRPN1 agonist = zebrafish TRPN1 channel agonists, primary screen, cell-based, HEK293, calcium fluorescence; HEK293 zebrafish TRPN1-YFP, Fluo-8 calcium fluorescence; 100% = response to 87 µM carbachol; activation, % at 3 µM; 220,000 compounds, 0.18% hits; AID 1424, 2008;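 active means activation above its plate's cutoff, the mean activation of test wells on that plate plus 3 SD, cut at about 19% in these data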
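Assay system: Zebrafish TRPN1-YFP in HEK293 cells | Incubation: Dye loading 1 h at 37 °C, then 30 min room temperature | Measured by: Kinetic Fluo-8 fluorescence, ex 470-495, em 515-575 nm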
GPR7 antag conf = GPR7 receptor antagonists, confirmation, cell-based, fluorescence, single concentration; GPR7-expressing cells, calcium fluorescence antagonist mode; AID 1952, 2009; 2,400 compounds, 52% hits; inhibition, % at 4.4 µM; shares compounds with GPR7 antagonist; in the data active means inhibition above about 24%;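 further: stimulated with the GPR7 agonist NPW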
MCHR1 antag = MCHR1 antagonists in cells, counter-screen for GPR7 antagonist project, cell-based, fluorescence, human; shares compounds with GPR7 antagonist; MCHR1-expressing cells, fluorescence antagonist assay; inhibition, % at 4.4 µM; 2,400 compounds, 62% hits; in the data active means inhibition above about 22%
Large screens that a line does not name were inactive (follow-up assays come after a bar, where shown).

COc1cc(C2NC(=S)NC(c3ccccc3)=C2C(C)=O)cc(Cl)c1OCC(=O)O (configuration not stated)	none
CCOC(=O)CN1C(=O)N[C@@H](CCc2ccccc2)C(C(=O)OC)=C1C	none (no result: TRPML3 ag, GPR7 antagonist, zfTRPN1 agonist)
COc1ccc(NC(=O)CCc2nnc3ccc(N4CCN(c5cccc(OC)c5)CC4)nn23)cc1	GPR7 antagonist 25 (no result: TRPML3 ag, zfTRPN1 agonist) | GPR7 antag conf inactive | MCHR1 antag 33
O=C(NCc1cccs1)Nc1cccs1	none
CCCNS(=O)(=O)c1cccc(C(=O)OCc2cc(=O)oc3cc(OC)ccc23)c1	GPR7 antagonist 34.1 (no result: TRPML3 ag, zfTRPN1 agonist) | GPR7 antag conf 32.7 | MCHR1 antag 56.7
CCCN(CCC)Cc1cc(=O)oc2cc3c(cc12)CCC3	none
CC(=O)c1ccc(NC(=O)C(C)N(C)CC(=O)Nc2ccc(N3CCOCC3)cc2)cc1 (configuration not stated)	GPR7 antagonist 25.6 | GPR7 antag conf inactive | MCHR1 antag inactive
CCN(C1CCCCC1)S(=O)(=O)c1ccc(-n2cnnn2)c(C)c1	none (no result: TRPML3 ag, zfTRPN1 agonist)
Cn1c2ccccc2c(=O)c2c(=O)n(-c3ccccc3)c(C3CCCCC3)nc21	none
S=C(Nc1ccc(Cl)c(Cl)c1)NC1CCCCC1	GPR7 antagonist 43 | GPR7 antag conf 35 | MCHR1 antag 48
Cc1cc(NC2CCCCC2)nc(NCc2ccccc2)n1	GPR7 antagonist 24 | GPR7 antag conf 51 | MCHR1 antag 81
Cc1ccc(-n2nc(C(=O)NN)c(C)c(C#N)c2=O)cc1Cl	none (no result: TRPML3 ag, zfTRPN1 agonist)
CCCCCOc1ccc(C(O)C(CN2CCOCC2)c2ccccc2)cc1 (configuration not stated)	none (no result: TRPML3 ag, zfTRPN1 agonist)
O=[N+]([O-])c1ccc(N2CCN(c3cccc(Cl)c3)CC2)nc1	GPR7 antagonist 50.7 (no result: TRPML3 ag, zfTRPN1 agonist) | GPR7 antag conf 28.7 | MCHR1 antag 69.7
COc1ccc(-n2c(=S)[nH]c3cc(C(=O)NCc4ccccc4OC)ccc3c2=O)c(OC)c1	GPR7 antagonist 26 (no result: TRPML3 ag, zfTRPN1 agonist) | GPR7 antag conf 38 | MCHR1 antag 39
Cn1c(N)c(C(=O)COC(=O)/C=C/c2ccc(S(=O)(=O)N3CCOCC3)cc2)c(=O)n(C)c1=O	GPR7 antagonist 24.0 | GPR7 antag conf inactive | MCHR1 antag inactive
COc1ccc2cc([C@H](C)C(=O)N(C)Cc3ccccc3N3CCCC3)ccc2c1	GPR7 antagonist 27.9 (no result: TRPML3 ag, zfTRPN1 agonist) | GPR7 antag conf inactive | MCHR1 antag 49.8
COc1ccccc1N1CCN(C(=O)CCC(=O)Nc2nnc(C(C)C)s2)CC1	none (no result: TRPML3 ag, zfTRPN1 agonist)
CCCc1cc(C(=O)Nc2ccc(F)c(Cl)c2)no1	GPR7 antagonist 29 (no result: TRPML3 ag, zfTRPN1 agonist) | GPR7 antag conf 33 | MCHR1 antag 30
COc1c(C=NNC(N)=O)c(OC)c(OC)c2c1CCO2	none (no result: TRPML3 ag, GPR7 antagonist, zfTRPN1 agonist)
O=C(CCCOc1ccc(Cl)cc1Cl)NC(Cc1ccccc1)C(=O)O (configuration not stated)	none (no result: TRPML3 ag, GPR7 antagonist, zfTRPN1 agonist)
O=[N+]([O-])c1ccc(N2CCN(Cc3ccccc3)CC2)nc1	GPR7 antagonist 22.5 | GPR7 antag conf 27.2 | MCHR1 antag inactive
Nc1c(C(=O)O)ccc2c1C(=O)c1ccccc1C2=O	GPR7 antagonist 23.0 | GPR7 antag conf inactive | MCHR1 antag inactive
O=C(COc1ccc(Cl)cc1Cl)Nc1ccc(Cl)cn1	none
COc1ccc(S(=O)(=O)N2CCCN(CC(=O)Nc3ccccc3F)CC2)cc1	GPR7 antagonist 29.9 (no result: TRPML3 ag, zfTRPN1 agonist) | GPR7 antag conf inactive | MCHR1 antag 41.7
Cc1onc(-c2ccccc2)c1C(=O)NC(=S)NNC(=O)c1ccncc1	none
